Active and inactive are the calls of the source. The rule behind the calls is not given here.
How the values were obtained:
[1] = target: DNA polymerase I, thermostable (Thermus aquaticus) (UniProt P19821); assay: (§1) Inhibition of Thermus aquaticus taq DNA polymerase by PCR analysis
How it was run: (§2)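 PCR with 2.5 U Taq polymerase in 40 mM Tris-acetate pH 8.3, 15 mM MgCl2, […], 2.5 mM each dNTP; compounds in DMSO at varying concentrations. 35 cycles: 95 °C 1 min, anneal 56 °C, extend 72 °C 90 s. Ethidium bromide-stained gel band intensities scanned; IC50 = concentration inhibiting activity 50%.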

[2] = Inhibition of MMLV reverse transcriptase using desoxynucleotide triphosphate as substrate after 10 mins by RT-PCR analysis; design: species or system Moloney murine leukemia virus
How it was run: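 Reverse transcription mix: 1 µg RNA in commercial buffer, 2.0 U MMLV-RT, 20 µM random primers, 1.0 mM each dNTP; compounds (DMSO) added at varying concentrations during RT step. Heated 70 °C 10 min, then incubated 1 h at […]. Products on ethidium bromide-stained agarose gel, band intensities quantified by scanning; IC50 = concentration giving 50% inhibition.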

[3] = target: DNA polymerase I, thermostable (Thermus aquaticus, UniProt P19821); assay: as §1; how it was run: as §2
Chain of DNA polymerase I, thermostable (P19821 whole entry): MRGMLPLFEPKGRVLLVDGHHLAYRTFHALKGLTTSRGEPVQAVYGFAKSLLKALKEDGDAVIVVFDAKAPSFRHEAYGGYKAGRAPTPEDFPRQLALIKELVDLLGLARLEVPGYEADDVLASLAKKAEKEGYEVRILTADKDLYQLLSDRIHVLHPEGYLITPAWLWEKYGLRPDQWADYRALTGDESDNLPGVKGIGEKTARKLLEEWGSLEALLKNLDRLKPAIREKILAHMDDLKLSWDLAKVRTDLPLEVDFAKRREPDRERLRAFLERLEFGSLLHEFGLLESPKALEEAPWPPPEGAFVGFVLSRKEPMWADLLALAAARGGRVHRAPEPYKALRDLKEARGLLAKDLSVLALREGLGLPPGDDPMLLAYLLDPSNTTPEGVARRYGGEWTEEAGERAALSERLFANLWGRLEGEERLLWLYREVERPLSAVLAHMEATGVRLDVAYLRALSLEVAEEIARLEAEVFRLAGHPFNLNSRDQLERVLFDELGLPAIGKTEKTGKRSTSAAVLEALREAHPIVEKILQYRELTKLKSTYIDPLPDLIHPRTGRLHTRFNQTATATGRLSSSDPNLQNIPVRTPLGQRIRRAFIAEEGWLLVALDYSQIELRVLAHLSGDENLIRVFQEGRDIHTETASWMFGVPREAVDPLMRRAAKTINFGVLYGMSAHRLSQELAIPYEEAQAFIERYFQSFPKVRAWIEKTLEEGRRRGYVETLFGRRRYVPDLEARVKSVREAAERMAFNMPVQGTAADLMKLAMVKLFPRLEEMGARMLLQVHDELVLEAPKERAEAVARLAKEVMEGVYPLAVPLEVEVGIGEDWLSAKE

Chain of DNA polymerase I, thermostable (Thermus aquaticus) (P19821 whole entry): as above

O=c1ccc2ccccc2o1 [COUMARIN]
inhibition [1]: inactive | IC50 [2]: 38.6 µM

C/C(C=O)=C\COc1c2c(cc3oc(=O)ccc13)OCO2
inhibition [1]: inactive

CC(C)(O)C(O)COc1c2c(cc3oc(=O)ccc13)OCO2 (stereo unspecified)
inhibition [1]: inactive

CC(C)(O)C(Br)COc1c2c(cc3oc(=O)ccc13)OCO2 (stereo unspecified)
IC50 [3]: 57.9 µM

CC(C)(O)C(=O)COc1c2c(cc3oc(=O)ccc13)OCO2
inhibition [1]: inactive

CC(C)=CCOc1c2c(cc3oc(=O)ccc13)OCO2
inhibition [1]: inactive

C=CCc1c(O)c2ccccc2oc1=O
inhibition [1]: inactive | IC50 [2]: 51 µM

COc1cc2c(c3oc(=O)ccc13)OCO2
inhibition [1]: inactive

C/C(=C\COc1c2c(cc3oc(=O)ccc13)OCO2)CO
IC50 [3]: 48.1 µM

Source: ChEMBL document CHEMBL3112585, “Inhibition of reverse transcriptase and Taq DNA polymerase by compounds possessing the coumarin framework” (Bioorg Med Chem Lett, 2014)
